Values after ≈ are worked out from the molar mass of the structure shown. Where a SMILES comes first, the peptide text is derived from it. [ ]: non-standard residue; d: D form. Dap = NC[C@H](N)C(=O)O
Assays:
Acinetobacter baumannii [1] = assay: Antibacterial activity against Acinetobacter baumannii isolate 952654 measured after 24 hrs by microtiter dilution method; type: functional; details: isolate 952654, 24 h
Method in brief: (§1)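 Broth microdilution in Mueller-Hinton (MH) medium. […] Plates were incubated 24 h at 37 °C. MIC was the lowest peptide concentration that inhibited growth, based on three sets of replicates.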

[2] = Therapeutic index, ratio of HC50 for human RBC to MIC for polymyxin B/colistin-resistant Acinetobacter baumannii M89953; type: toxicity; details: human red blood cells, read-out: TI
Method in brief: (§2)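 T.I. = HC50/MIC. For HC50, peptide (quantified by amino acid analysis) was two-fold serially diluted over 12 concentrations up to 1000 μg/mL. It was incubated with 1% fresh human erythrocytes in PBS, pH 7.4, for 18 h at 37 °C. After 800g centrifugation, hemoglobin was read at 570 nm against water (100%) and no-peptide (0%) controls. HC50 came from a lysis-versus-concentration plot, average of 3 replicates.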

Acinetobacter baumannii [3] = assay: Antibacterial activity against Acinetobacter baumannii isolate 1021371 measured after 24 hrs by microtiter dilution method; type: functional; details: isolate 1021371, 24 h; method in brief: as §1
Acinetobacter baumannii [4] = assay: Antibacterial activity against Acinetobacter baumannii isolate 961997 measured after 24 hrs by microtiter dilution method; type: functional; details: isolate 961997, 24 h; method in brief: as §1
Acinetobacter baumannii [5] = assay: Antibacterial activity against Acinetobacter baumannii isolate 977751 measured after 24 hrs by microtiter dilution method; type: functional; details: isolate 977751, 24 h; method in brief: as §1
Acinetobacter baumannii [6] = assay: Antibacterial activity against Acinetobacter baumannii isolate 963659 measured after 24 hrs by microtiter dilution method; type: functional; details: isolate 963659, 24 h; method in brief: as §1
Acinetobacter baumannii [7] = assay: Antibacterial activity against polymyxin B/colistin-resistant Acinetobacter baumannii M89941 measured after 24 hrs by microtiter dilution method; type: functional; details: M89941, 24 h; method in brief: as §1
Acinetobacter baumannii [8] = assay: Antibacterial activity against Acinetobacter baumannii isolate 9383370 measured after 24 hrs by microtiter dilution method; type: functional; details: isolate 9383370, 24 h; method in brief: as §1
Acinetobacter baumannii [9] = assay: Antibacterial activity against Acinetobacter baumannii isolate 1002956 measured after 24 hrs by microtiter dilution method; type: functional; details: isolate 1002956, 24 h; method in brief: as §1
Acinetobacter baumannii [10] = assay: Antibacterial activity against Acinetobacter baumannii isolate 1010282 measured after 24 hrs by microtiter dilution method; type: functional; details: isolate 1010282, 24 h; method in brief: as §1
[11] = Therapeutic index, ratio of HC50 for human RBC to MIC for polymyxin B/colistin-resistant Acinetobacter baumannii M89955; type: toxicity; details: human red blood cells, read-out: TI; method in brief: as §2
Acinetobacter baumannii [12] = assay: Antibacterial activity against polymyxin B/colistin-resistant Acinetobacter baumannii M89953 measured after 24 hrs by microtiter dilution method; type: functional; details: M89953, 24 h; method in brief: as §1
Acinetobacter baumannii [13] = assay: Antibacterial activity against Acinetobacter baumannii isolate 1007660 measured after 24 hrs by microtiter dilution method; type: functional; details: isolate 1007660, 24 h; method in brief: as §1
Acinetobacter baumannii [14] = assay: Antibacterial activity against Acinetobacter baumannii isolate 968886 measured after 24 hrs by microtiter dilution method; type: functional; details: isolate 968886, 24 h; method in brief: as §1
Acinetobacter baumannii [15] = assay: Antibacterial activity against Acinetobacter baumannii isolate 963618 measured after 24 hrs by microtiter dilution method; type: functional; details: isolate 963618, 24 h; method in brief: as §1
Acinetobacter baumannii [16] = assay: Antibacterial activity against Acinetobacter baumannii isolate 1035794 measured after 24 hrs by microtiter dilution method; type: functional; details: isolate 1035794, 24 h; method in brief: as §1
Acinetobacter baumannii [17] = assay: Antibacterial activity against polymyxin B/colistin-resistant Acinetobacter baumannii M89955 measured after 24 hrs by microtiter dilution method; type: functional; details: M89955, 24 h; method in brief: as §1
Acinetobacter baumannii [18] = assay: Antibacterial activity against Acinetobacter baumannii isolate 964304 measured after 24 hrs by microtiter dilution method; type: functional; details: isolate 964304, 24 h; method in brief: as §1
Acinetobacter baumannii [19] = assay: Antibacterial activity against Acinetobacter baumannii isolate 1010245 measured after 24 hrs by microtiter dilution method; type: functional; details: isolate 1010245, 24 h; method in brief: as §1
Acinetobacter baumannii [20] = assay: Antibacterial activity against Acinetobacter baumannii isolate 1018887 measured after 24 hrs by microtiter dilution method; type: functional; details: isolate 1018887, 24 h; method in brief: as §1
Acinetobacter baumannii [21] = assay: Antibacterial activity against polymyxin B/colistin-resistant Acinetobacter baumannii M89949 measured after 24 hrs by microtiter dilution method; type: functional; details: M89949, 24 h; method in brief: as §1
Acinetobacter baumannii [22] = assay: Antibacterial activity against Acinetobacter baumannii isolate 1035166 measured after 24 hrs by microtiter dilution method; type: functional; details: isolate 1035166, 24 h; method in brief: as §1
Acinetobacter baumannii [23] = assay: Antibacterial activity against Acinetobacter baumannii isolate 1001611 measured after 24 hrs by microtiter dilution method; type: functional; details: isolate 1001611, 24 h; method in brief: as §1
[24] = Therapeutic index, ratio of HC50 for human RBC to MIC for polymyxin B/colistin-resistant Acinetobacter baumannii M89951; type: toxicity; details: human red blood cells, read-out: TI; method in brief: as §2
Acinetobacter baumannii [25] = assay: Antibacterial activity against Acinetobacter baumannii 649 measured after 24 hrs in presence of 25% human serum by microtiter dilution method; type: functional; details: Acinetobacter baumannii, 649, 24 h
Method in brief: (§3)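 Blood strain 649 was tested by MH broth microdilution with and without 25% (v/v) human serum added to the medium. The test used a final inoculum of 5 × 10^5 cfu/mL and incubation at 37 °C. The ratio is the MIC in serum over the MIC in MH alone.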

[26] = Hemolytic activity against human RBC measured after 18 hrs by spectrophotometric method; type: ADME, cell-based, Erythrocyte; details: human red blood cells (erythrocytes)
Method in brief: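 Peptide (amount by amino acid analysis), two-fold serial dilutions at 12 concentrations up to 1000 μg/mL, with 1% human erythrocytes in PBS pH 7.4, 37 °C, 18 h. Unlysed cells removed by centrifugation (800g); hemoglobin read at 570 nm. Water-lysed cells = 100%, no-peptide cells = 0%. HC50 from plot of % lysis vs concentration (μM), average of 3 replicates.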

[27] = Therapeutic index, ratio of HC50 for human RBC to MIC for polymyxin B/colistin-resistant Acinetobacter baumannii M89952; type: toxicity; details: human red blood cells, read-out: TI; method in brief: as §2
[28] = Therapeutic index, ratio of HC50 for human RBC to MIC for polymyxin B/colistin-resistant Acinetobacter baumannii M89949; type: toxicity; details: human red blood cells, read-out: TI; method in brief: as §2
Acinetobacter baumannii [29] = assay: Ratio of MIC for Acinetobacter baumannii 649 measured in presence of 25% human serum to MIC for Acinetobacter baumannii 649 in absence of 25% human serum; type: functional; method in brief: as §3
Acinetobacter baumannii [30] = assay: Antibacterial activity against Acinetobacter baumannii isolate 965463 measured after 24 hrs by microtiter dilution method; type: functional; details: isolate 965463, 24 h; method in brief: as §1
Acinetobacter baumannii [31] = assay: Antibacterial activity against Acinetobacter baumannii isolate 981650 measured after 24 hrs by microtiter dilution method; type: functional; details: isolate 981650, 24 h; method in brief: as §1
Acinetobacter baumannii [32] = assay: Antibacterial activity against polymyxin B/colistin-resistant Acinetobacter baumannii M89963 measured after 24 hrs by microtiter dilution method; type: functional; details: M89963, 24 h; method in brief: as §1
Acinetobacter baumannii [33] = assay: Antibacterial activity against Acinetobacter baumannii 649 measured after 24 hrs by microtiter dilution method; type: functional; details: Acinetobacter baumannii, 649, 24 h; method in brief: as §1
Acinetobacter baumannii [34] = assay: Antibacterial activity against polymyxin B/colistin-resistant Acinetobacter baumannii M89951 measured after 24 hrs by microtiter dilution method; type: functional; details: M89951, 24 h; method in brief: as §1
[35] = Therapeutic index, ratio of HC50 for human RBC to MIC for polymyxin B/colistin-resistant Acinetobacter baumannii M89941; type: toxicity; details: human red blood cells, read-out: TI; method in brief: as §2
Acinetobacter baumannii [36] = assay: Antibacterial activity against polymyxin B/colistin-resistant Acinetobacter baumannii M89952 measured after 24 hrs by microtiter dilution method; type: functional; details: M89952, 24 h; method in brief: as §1
[37] = Therapeutic index, ratio of HC50 for human RBC to MIC for polymyxin B/colistin-resistant Acinetobacter baumannii M89963; type: toxicity; details: human red blood cells, read-out: TI; method in brief: as §2
Acinetobacter baumannii [38] = assay: Antibacterial activity against Acinetobacter baumannii isolate 1017395 measured after 24 hrs by microtiter dilution method; type: functional; details: isolate 1017395, 24 h; method in brief: as §1

Molecule `CC(=O)N[C@H](CCCCN)C(=O)N[C@H](CC(C)C)C(=O)N[C@@H](CN)C(=O)N[C@H](CO)C(=O)N[C@H](CC(C)C)C(=O)N[C@H](CC(C)C)C(=O)N[C@@H](CN)C(=O)N[C@@H](C(=O)N[C@H](CC(C)C)C(=O)N[C@H](CO)C(=O)N[C@@H](CN)C(=O)N[C@H](C)C(=O)N[C@H](C)C(=O)N[C@H](C)C(=O)N[C@H](C)C(=O)N[C@H](C)C(=O)N[C@H](CC(C)C)C(=O)N[C@@H](CN)C(=O)N[C@@H](C(=O)N[C@H](CC(C)C)C(=O)N[C@H](CC(C)C)C(=O)N[C@@H](CN)C(=O)N[C@H](C)C(=O)N[C@H](CC(C)C)C(=O)N[C@H](CO)C(=O)N[C@@H](CN)C(N)=O)[C@H](C)O)[C@H](C)O` (Ac-[dK][dL][Dap][dS][dL][dL][Dap][dT][dL][dS][Dap][dA][dA][dA][dA][dA][dL][Dap][dT][dL][dL][Dap][dA][dL][dS][Dap]-NH2) has an MIC (Acinetobacter baumannii [1]) of 6.4 µM (≈ 16 µg/mL), a selectivity ratio [2] of 2.2 and an MIC (Acinetobacter baumannii [3]) of 0.8 µM (≈ 2 µg/mL). It also gave an MIC (Acinetobacter baumannii [4]) of 3.2 µM (≈ 8 µg/mL), an MIC (Acinetobacter baumannii [5]) of 0.8 µM (≈ 2 µg/mL) and an MIC (Acinetobacter baumannii [6]) of 3.2 µM (≈ 8 µg/mL). For the same molecule, the MIC (Acinetobacter baumannii [7]) was 1.6 µM (≈ 4 µg/mL), the MIC (Acinetobacter baumannii [8]) was 1.6 µM (≈ 4 µg/mL) and the MIC (Acinetobacter baumannii [9]) was 1.6 µM (≈ 4 µg/mL). The MIC (Acinetobacter baumannii [10]) was 1.6 µM (≈ 4 µg/mL), the selectivity ratio [11] was 2.2 and the MIC (Acinetobacter baumannii [12]) was 1.6 µM (≈ 4 µg/mL). The MIC (Acinetobacter baumannii [13]) was 3.2 µM (≈ 8 µg/mL), the MIC (Acinetobacter baumannii [14]) was 1.6 µM (≈ 4 µg/mL) and the MIC (Acinetobacter baumannii [15]) was 1.6 µM (≈ 4 µg/mL). The MIC (Acinetobacter baumannii [16]) was 1.6 µM (≈ 4 µg/mL), the MIC (Acinetobacter baumannii [17]) was 1.6 µM (≈ 4 µg/mL) and the MIC (Acinetobacter baumannii [18]) was 3.2 µM (≈ 8 µg/mL). The MIC (Acinetobacter baumannii [19]) was 0.8 µM (≈ 2 µg/mL), the MIC (Acinetobacter baumannii [20]) was 3.2 µM (≈ 8 µg/mL) and the MIC (Acinetobacter baumannii [21]) was 0.8 µM (≈ 2 µg/mL). For the same molecule, the MIC (Acinetobacter baumannii [22]) was 3.2 µM (≈ 8 µg/mL), the MIC (Acinetobacter baumannii [23]) was 1.6 µM (≈ 4 µg/mL) and the selectivity ratio [24] was 2.2. It also gave an MIC (Acinetobacter baumannii [25]) of 12.5 µM, an HC50 at 18 h [26] of 2900 nM and a selectivity ratio [27] of 2.2. For the same molecule, the selectivity ratio [28] was 2.2, the Ratio (Acinetobacter baumannii [29]) was 4 - 16 and the MIC (Acinetobacter baumannii [30]) was 3.2 µM (≈ 8 µg/mL). For the same molecule, the MIC (Acinetobacter baumannii [31]) was 1.6 µM (≈ 4 µg/mL), the MIC (Acinetobacter baumannii [32]) was 1.6 µM (≈ 4 µg/mL) and the MIC (Acinetobacter baumannii [33]) was 0.8 µM (≈ 2 µg/mL). The MIC (Acinetobacter baumannii [34]) was 0.8 µM (≈ 2 µg/mL), the selectivity ratio [35] was 2.2 and the MIC (Acinetobacter baumannii [36]) was 1.6 µM (≈ 4 µg/mL). It also gave a selectivity ratio [37] of 2.2 and an MIC (Acinetobacter baumannii [38]) of 3.2 µM (≈ 8 µg/mL).
